Data from ChEMBL document CHEMBL3352187, “Design, synthesis and molecular docking study of novel quinoxalin-2(1H)-ones as anti-tumor active agents with inhibition of tyrosine kinase receptor and studying their cyclooxygenase-2 activity” (Eur J Med Chem, 2014).

Columns and labels:
HepG2 [1] = test: Cytotoxicity against human HepG2 cells after 48 hrs by sulforhodamine B assay; type: functional, cell-based; conditions: HepG2, 48 h
Outline: (§1)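 Cells seeded at 10^4 per well, left 24 h to attach, then exposed to 0, 12.5, 25, 50 […] as printed, triplicate wells per dose, 48 h at 37 °C, 5% CO2. Fixed, stained with sulforhodamine B, excess dye removed with acetic acid, bound dye taken up in Tris EDTA and read on an ELISA reader. IC50 from survival curve of surviving fraction against concentration.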

MCF7 [2] = test: Cytotoxicity against human MCF7 cells after 48 hrs by sulforhodamine B assay; type: functional, cell-based; conditions: MCF7, 48 h; outline: as §1
HepG2 [3] = test: Inhibition of protein tyrosine kinase in human HepG2 cells assessed as change in TRK level at cytotoxic IC50 level incubated for 24 hrs by ELISA method; type: cell-based; set-up: scale not given: the % may be the effect or the level left
Outline: (§2)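 Cells kept in DMEM with 10% heat-inactivated fetal calf serum plus penicillin/streptomycin at 37 °C, 5% CO2. […] Cells homogenized in saline. TRK measured by double-antibody sandwich ELISA, OD 450 nm, read against a standard curve in triplicate. Percent inhibition relative to DMSO-treated control cells.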

MCF7 [4] = test: Inhibition of protein tyrosine kinase in human MCF7 cells assessed as change in TRK level at cytotoxic IC50 level incubated for 24 hrs by ELISA method; type: cell-based; set-up: scale not given: the % may be the effect or the level left; outline: as §2
[5] = target: T1, Prostaglandin G/H synthase 1 (Ovis aries, UniProt P05979); test: Inhibition of ovine COX1 assessed as reduction in PGH2 production using arachidonic acid substrate by enzyme immunoassay
T1 sequence (P05979 whole entry): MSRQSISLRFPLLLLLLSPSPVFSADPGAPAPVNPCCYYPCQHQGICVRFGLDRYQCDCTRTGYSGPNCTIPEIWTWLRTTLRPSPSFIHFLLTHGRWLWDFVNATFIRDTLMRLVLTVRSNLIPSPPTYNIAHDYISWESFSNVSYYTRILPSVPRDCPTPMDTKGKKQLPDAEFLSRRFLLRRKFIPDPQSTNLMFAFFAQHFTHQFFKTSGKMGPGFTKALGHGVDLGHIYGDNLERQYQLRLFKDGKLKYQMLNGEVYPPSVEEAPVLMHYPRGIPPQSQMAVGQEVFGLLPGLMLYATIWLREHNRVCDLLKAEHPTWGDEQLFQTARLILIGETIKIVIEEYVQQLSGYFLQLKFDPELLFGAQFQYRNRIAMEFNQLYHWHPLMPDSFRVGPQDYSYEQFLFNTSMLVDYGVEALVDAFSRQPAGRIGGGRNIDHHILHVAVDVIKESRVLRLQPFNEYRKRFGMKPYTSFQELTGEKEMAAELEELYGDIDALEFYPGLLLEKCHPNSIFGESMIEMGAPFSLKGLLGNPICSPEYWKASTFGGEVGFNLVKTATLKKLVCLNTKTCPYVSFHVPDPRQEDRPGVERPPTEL
Outline: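 Ovine COX-1 with heme in 0.1 M Tris-HCl pH 8.0 containing 5 mM EDTA and 2 mM phenol. Test compound given at […] final, from DMSO stock. Preincubated 5 min at 37 °C, then arachidonic acid added; stopped with 1 M HCl after 2 min. PGH2 reduced to PGF2a by stannous chloride, measured by competitive EIA at 410 nm. IC50 from concentration-inhibition curve, duplicate determinations.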

SMILES | IC50 [5] [µM] | IC50 (HepG2 [1]) [µM] | IC50 (MCF7 [2]) [µM] | Activity (HepG2 [3]) [%] | Activity (MCF7 [4]) [%]
Cc1nn(-c2ccccc2)c(SCC(=O)O)c1/C=N/Nc1nc2ccccc2nc1O |  | 40.6 | 33.6 | 22 | 4
Cc1nn(-c2ccccc2)c(N2CCN(S(=O)(=O)c3ccccc3[N+](=O)[O-])CC2)c1/C=N/Nc1nc2ccccc2nc1O |  | 32.2 | 14.3 | 13 | 37
Cc1nn(-c2ccccc2)c(SCCO)c1/C=N/Nc1nc2ccccc2nc1O |  | 23.4 | 11.3 | 78 | 82
Cc1nn(-c2ccc([N+](=O)[O-])cc2)c(Cl)c1/C=N/Nc1nc2ccccc2[nH]c1=O |  | 34.2 | 20.7 | 39 | 40
Cc1nn(-c2ccccc2)c(N2CCN(S(=O)(=O)c3ccccc3)CC2)c1/C=N/Nc1nc2ccccc2nc1O |  | 28.1 | 26.2 | 19 | 12

More lines, main results first:

IC50 [5] [µM] | SMILES | IC50 (HepG2 [1]) [µM] | IC50 (MCF7 [2]) [µM] | Activity (HepG2 [3]) [%] | Activity (MCF7 [4]) [%]
> 50 | Cc1nn(-c2ccccc2)c(N(C)C)c1/C=N/Nc1nc2ccccc2nc1O | 31.5 | 18 | 73 | 62
> 50 | Cc1nn(-c2ccccc2)c(OC2CCCC2)c1/C=N/Nc1nc2ccccc2nc1O | 36.5 | 31.5 | 40 | 16.5
> 50 | Cc1nn(-c2ccccc2)c(N2CCCCC2)c1/C=N/Nc1nc2ccccc2nc1O | 18.1 | 12.8 | 75 | 74
> 50 | Cc1nn(-c2ccccc2)c(N2CCN(C)CC2)c1/C=N/Nc1nc2ccccc2nc1O | 11.4 | 10 | 83 | 83
> 50 | Cc1nn(-c2ccccc2)c(N2CCNCC2)c1/C=N/Nc1nc2ccccc2nc1O | 38.1 | 16.3 | 20 | 66
> 50 | Cc1nn(-c2ccccc2)c(Cl)c1/C=N/Nc1nc2ccccc2[nH]c1=O | 19.6 | 25.2 | 79 | 34
> 50 | Cc1nn(-c2ccccc2)c(N2CCOCC2)c1/C=N/Nc1nc2ccccc2nc1O | 11 | 9.28 | 84 | 85
> 50 | CC(=O)N1CCN(c2c(/C=N/Nc3nc4ccccc4nc3O)c(C)nn2-c2ccccc2)CC1 | 11 | 18 | 80 | 
